Data from ChEMBL document CHEMBL4311965, “Antimicrobial activity of amphipathic α,α-disubstituted β-amino amide derivatives against ESBL - CARBA producing multi-resistant bacteria; effect of halogenation, lipophilicity and cationic character” (Eur J Med Chem, 2019).
≈ marks a conversion by molar mass, not a printed value.

Key:
[1] = system: Corynebacterium glutamicum; test: Antibacterial activity against Corynebacterium glutamicum ATCC 13032 cultured in MHB medium assessed as no bacterial growth incubated at 20 degC for 24 hrs by microdilution susceptibility test; format: functional; conditions: ATCC 13032, 24 h
Summary of the method: (§1)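 Broth microdilution per CLSI M07-A9 with modifications. Inoculum about 2.5–3 x 10⁴ cells/mL in Mueller-Hinton broth, mixed 1:1 with test derivative. DMSO stocks diluted in double-distilled water, final DMSO <1%. Incubation 24 h at 37 °C (20 °C for C. glutamicum). Growth and sterility controls included; oxytetracycline reference.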

[2] = system: Escherichia coli; test: Antibacterial activity against Escherichia coli ATCC 25922 cultured in MHB medium assessed as no bacterial growth incubated at 37 degC for 24 hrs by microdilution susceptibility test; format: functional; conditions: ATCC 25922, 24 h; summary of the method: as §1
[3] = system: Erythrocyte; test: Hemolytic activity against human RBC incubated for 1 hr; format: cell-based
Summary of the method: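 Heparinized human blood washed three times in warm PBS and set to 10% hct. Erythrocytes at 1% v/v final, with compound in PBS (DMSO <1%), shaken 1 h at 37 °C and then centrifuged. Supernatant absorbance read at 405 and 545 nm after PBS background subtraction. Haemolysis taken relative to 1% Triton X-100. Three independent replicates, EC50 averaged.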

[4] = system: Acinetobacter baumannii; test: Antibacterial activity against multidrug-resistant Acinetobacter baumannii K63-58 producing oxcillinase-23 cultured in MHB medium assessed as reduction in bacterial growth incubated for 24 hrs by microdilution susceptibility test; format: functional; conditions: K63-58, 24 h
Summary of the method: (§2)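 Broth microdilution per CLSI M07-A9 (modified). Working solutions made from concentrated DMSO stocks kept at r.t., diluted in double-distilled water, final DMSO <1%. Inoculum 1–1.2 x 10⁶ cells/mL in Mueller-Hinton broth, mixed 1:1 with compound. 37 °C, 24 h, four parallels. Read as OD₆₀₀. Where precipitation left residual OD, the point of major OD decrease was taken as the inhibitory concentration.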

[5] = system: Acinetobacter baumannii; test: Antibacterial activity against multidrug-resistant Acinetobacter baumannii K44-35 producing oxcillinase-23 cultured in MHB medium assessed as reduction in bacterial growth incubated for 24 hrs by microdilution susceptibility test; format: functional; conditions: K44-35, 24 h; summary of the method: as §2
[6] = system: Klebsiella pneumoniae; test: Antibacterial activity against multidrug-resistant Klebsiella pneumoniae 50531633 producing New Delhi metallo-beta-lactamase-1 and oxcillinase-181 cultured in MHB medium assessed as reduction in bacterial growth incubated for 24 hrs by microdilution susceptibility test; format: functional; conditions: Klebsiella pneumoniae, 50531633, 24 h; summary of the method: as §2
[7] = system: Enterococcus faecium; test: Antibacterial activity against multidrug-resistant Enterococcus faecium 50758899 cultured in BHIB medium assessed as reduction in bacterial growth incubated for 24 hrs by microdilution susceptibility test; format: functional; conditions: Enterococcus faecium, 50758899, 24 h
Summary of the method: (§3)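 Enterococci grown in Brain Heart Infusion broth, otherwise broth microdilution per CLSI M07-A9 (modified). Concentrated DMSO stocks kept at r.t. and diluted in double-distilled water, final DMSO <1%. Inoculum 1–1.2 x 10⁶ cells/mL mixed 1:1 with compound. 37 °C, 24 h, four parallels. OD₆₀₀ read-out, lowest concentration with no growth.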

[8] = system: Pseudomonas aeruginosa; test: Antibacterial activity against multidrug-resistant Pseudomonas aeruginosa K34-73 producing Verona integron encoded metallo beta-lactamse-4 cultured in MHB medium assessed as reduction in bacterial growth incubated for 24 hrs by microdilution susceptibility test; format: functional; conditions: K34-73, 24 h; summary of the method: as §2
[9] = system: Acinetobacter baumannii; test: Antibacterial activity against multidrug-resistant Acinetobacter baumannii K47-42 producing oxcillinase-23 cultured in MHB medium assessed as reduction in bacterial growth incubated for 24 hrs by microdilution susceptibility test; format: functional; conditions: K47-42, 24 h; summary of the method: as §2
[10] = system: Klebsiella pneumoniae; test: Antibacterial activity against multidrug-resistant Klebsiella pneumoniae 50625602 producing oxcillinase-245 cultured in MHB medium assessed as reduction in bacterial growth incubated for 24 hrs by microdilution susceptibility test; format: functional; conditions: Klebsiella pneumoniae, 50625602, 24 h; summary of the method: as §2
[11] = system: Pseudomonas aeruginosa; test: Antibacterial activity against multidrug-resistant Pseudomonas aeruginosa 50692520 producing Verona integron encoded metallo beta-lactamse cultured in MHB medium assessed as reduction in bacterial growth incubated for 24 hrs by microdilution susceptibility test; format: functional; conditions: Pseudomonas aeruginosa, 50692520, 24 h; summary of the method: as §2
[12] = system: Escherichia coli; test: Antibacterial activity against multidrug-resistant Escherichia coli 50739822 producing New Delhi metallo-beta-lactamase-1 cultured in MHB medium assessed as reduction in bacterial growth incubated for 24 hrs by microdilution susceptibility test; format: functional; conditions: Escherichia coli, 50739822, 24 h; summary of the method: as §2
[13] = system: Acinetobacter baumannii; test: Antibacterial activity against multidrug-resistant Acinetobacter baumannii K12-21 producing oxcillinase-58 cultured in MHB medium assessed as reduction in bacterial growth incubated for 24 hrs by microdilution susceptibility test; format: functional; conditions: K12-21, 24 h; summary of the method: as §2
[14] = system: Staphylococcus aureus; test: Antibacterial activity against multidrug-resistant Staphylococcus aureus 85/2082 cultured in MHB medium assessed as reduction in bacterial growth incubated for 24 hrs by microdilution susceptibility test; format: functional; conditions: 85/2082, 24 h; summary of the method: as §2
[15] = system: Staphylococcus aureus; test: Antibacterial activity against multidrug-resistant Staphylococcus aureus NCTC 10442 cultured in MHB medium assessed as reduction in bacterial growth incubated for 24 hrs by microdilution susceptibility test; format: functional; conditions: NCTC 10442, 24 h; summary of the method: as §2
[16] = system: Enterococcus faecium; test: Antibacterial activity against multidrug-resistant Enterococcus faecium K36-18 cultured in BHIB medium assessed as reduction in bacterial growth incubated for 24 hrs by microdilution susceptibility test; format: functional; conditions: K36-18, 24 h; summary of the method: as §3
[17] = system: MRC5; test: Cytotoxicity against human MRC5 cells assessed as reduction in cell viability incubated for 4 hrs by CellTiter 96 Aqueous One Solution Reagent based assay; conditions: MRC5, 4 h
Summary of the method: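 HepG2 and MRC-5 cells seeded at 35 000 and 15 000 cells/well respectively, then held overnight at 37 °C, 5% CO₂. Compounds in serum-free MEM Earle's applied for 4 h. MTS reagent (CellTiter 96 AQueous One) added for a further 1 h, absorbance read at 485 nm. Survival expressed relative to medium (negative) and Triton X-100 (positive) controls.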

[18] = system: Escherichia coli; test: Antibacterial activity against multidrug-resistant Escherichia coli 50676002 producing New Delhi metallo-beta-lactamase-1 cultured in MHB medium assessed as reduction in bacterial growth incubated for 24 hrs by microdilution susceptibility test; format: functional; conditions: Escherichia coli, 50676002, 24 h; summary of the method: as §2
[19] = system: Escherichia coli; test: Antibacterial activity against multidrug-resistant Escherichia coli 50579417 producing oxcillinase-48 cultured in MHB medium assessed as reduction in bacterial growth incubated for 24 hrs by microdilution susceptibility test; format: functional; conditions: Escherichia coli, 50579417, 24 h; summary of the method: as §2
[20] = system: Acinetobacter baumannii; test: Antibacterial activity against multidrug-resistant Acinetobacter baumannii K55-13 producing oxcillinase-24 cultured in MHB medium assessed as reduction in bacterial growth incubated for 24 hrs by microdilution susceptibility test; format: functional; conditions: K55-13, 24 h; summary of the method: as §2
[21] = system: Staphylococcus aureus; test: Antibacterial activity against multidrug-resistant Staphylococcus aureus IHT 99040 cultured in MHB medium assessed as reduction in bacterial growth incubated for 24 hrs by microdilution susceptibility test; format: functional; conditions: IHT 99040, 24 h; summary of the method: as §2
[22] = system: Klebsiella pneumoniae; test: Antibacterial activity against multidrug-resistant Klebsiella pneumoniae K47-25 producing carbapenemase-2 cultured in MHB medium assessed as reduction in bacterial growth incubated for 24 hrs by microdilution susceptibility test; format: functional; conditions: K47-25, 24 h; summary of the method: as §2

| Compound | MIC [1] [µg/mL] | MIC [2] [µg/mL] | EC50 [3] [µg/mL] | MIC [4] [µg/mL] | MIC [5] [µg/mL] | MIC [6] [µg/mL] | MIC [7] [µg/mL] | MIC [8] [µg/mL] | MIC [9] [µg/mL] | MIC [10] [µg/mL] | MIC [11] [µg/mL] | MIC [12] [µg/mL] | MIC [13] [µg/mL] | MIC [14] [µg/mL] | MIC [15] [µg/mL] | MIC [16] [µg/mL] | EC50 [17] [µg/mL] | MIC [18] [µg/mL] | MIC [19] [µg/mL] | MIC [20] [µg/mL] | other results |
| --- | --- | --- | --- | --- | --- | --- | --- | --- | --- | --- | --- | --- | --- | --- | --- | --- | --- | --- | --- | --- | --- |
| NCCNC(=O)C(CN)(Cc1ccc(F)c2ccccc12)Cc1ccc(F)c2ccccc12 | 2 (≈ 4.47 µM) | 4 (≈ 8.94 µM) | 74 (≈ 165 µM) | 16 (≈ 35.8 µM) | > 32 | 8 (≈ 17.9 µM) | 8 (≈ 17.9 µM) | 32 (≈ 71.5 µM) | 16 (≈ 35.8 µM) | 8 (≈ 17.9 µM) | > 32 | 16 (≈ 35.8 µM) | 32 (≈ 71.5 µM) | 8 (≈ 17.9 µM) | 8 (≈ 17.9 µM) | 16 (≈ 35.8 µM) | 4 (≈ 8.94 µM) | 8 (≈ 17.9 µM) | 8 (≈ 17.9 µM) | 32 (≈ 71.5 µM) | MIC [21]: 16 µg/mL (≈ 35.8 µM); MIC [22]: 32 µg/mL (≈ 71.5 µM) |
| NCCNC(=O)C(CN)(Cc1ccccc1C(F)(F)F)Cc1ccccc1C(F)(F)F | 8 (≈ 17.9 µM) | 32 (≈ 71.5 µM) | 312 (≈ 697 µM) | > 32 | > 32 | > 32 | > 32 | > 32 | > 32 | > 32 | > 32 | > 32 | > 32 | > 32 | > 32 | > 32 | 42 (≈ 93.9 µM) | > 32 | > 32 | > 32 | MIC [21]: 32 µg/mL (≈ 71.5 µM); MIC [22]: > 32 µg/mL |
| NCCNC(=O)C(CN)(Cc1ccc(C(F)(F)F)cc1)Cc1ccc(C(F)(F)F)cc1 | 4 (≈ 8.94 µM) | 16 (≈ 35.8 µM) | 289 (≈ 646 µM) | > 32 | > 32 | 32 (≈ 71.5 µM) | 32 (≈ 71.5 µM) | > 32 | > 32 | 32 (≈ 71.5 µM) | > 32 | 32 (≈ 71.5 µM) | > 32 | > 32 | > 32 | 16 (≈ 35.8 µM) | 16 (≈ 35.8 µM) | > 32 | > 32 | > 32 | MIC [21]: > 32 µg/mL; MIC [22]: > 32 µg/mL |
| N=C(N)NCCNC(=O)C(CNC(=N)N)(Cc1cc(Br)cc(Br)c1)Cc1cc(Br)cc(Br)c1 | 0.25 (≈ 0.352 µM) | 8 (≈ 11.3 µM) | 206 (≈ 290 µM) | 16 (≈ 22.5 µM) | 16 (≈ 22.5 µM) | 16 (≈ 22.5 µM) | 4 (≈ 5.63 µM) | 16 (≈ 22.5 µM) | 16 (≈ 22.5 µM) | 16 (≈ 22.5 µM) | 4 (≈ 5.63 µM) | 8 (≈ 11.3 µM) | 16 (≈ 22.5 µM) | 2 (≈ 2.81 µM) | 2 (≈ 2.81 µM) | 4 (≈ 5.63 µM) | > 64 | 8 (≈ 11.3 µM) | 8 (≈ 11.3 µM) | 16 (≈ 22.5 µM) | MIC [21]: 2 µg/mL (≈ 2.81 µM); MIC [22]: 32 µg/mL (≈ 45 µM) |
